S100A4 inh HTS = inhibitors of human S100A4 binding to myosin IIA peptide; P26447; S100A4/TAMRA-MyoIIA peptide fluorescence polarization; inhibition, % at 10.7 µM; actives 0.14% (n = 360,000);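 active = mean inhibition of at least 70% across replicates, with every replicate also reaching that level; inconclusive = mean inhibition reaches 70% but some replicates fall short; inactive = mean inhibition below 70%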
Target sequence (P26447 whole entry, looked up): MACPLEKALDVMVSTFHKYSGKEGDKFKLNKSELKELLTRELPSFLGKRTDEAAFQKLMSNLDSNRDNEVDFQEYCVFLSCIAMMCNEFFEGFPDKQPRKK
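Assay system: human S100A4 monomer with TAMRA-labelled myosin IIA peptide / Buffer or medium: Calcium-containing HEPES buffer, pH 7.2 / Reagent: TAMRA-labelled myosin IIA heavy-chain peptide probe, 5 nM / Compound: one dose per compound / Timing: polarization read 5 min after assay mix addition, stable 5–60 min / Benchmarks: neutral control DMSO, positive control TFP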
Ecoli rRNA inh = inhibits bacterial ribosomal RNA function over humanized ribosomes; actives 1.6% (n = 350,000); E. coli WT GFP vs humanized-ribosome RFP mutants, fluorescence, 24 h; active compounds read low; DMSO median 0, no signal -100; GFP signal change (wild-type ribosome), % (no concentration beside the values); AID 720706;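 active = significant combined selectivity score with lowered wild-type GFP, culture density cut under 30%, mutant RFP and density less affected; inactive = any of these conditions unmet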
E-sel inducer = induces E-selectin expression in human endothelial cells; activation, % at 7.58 µM; HUVEC E-selectin immunofluorescence imaging; normalized: neutral wells 0, TNF-alpha wells 100; actives 0.37% (n = 260,000); P16581; AID 686992;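 active = mean E-selectin-positive cell signal at least 10% of the positive control, reached in at least 60% of replicates, without over 20% cell loss; inconclusive = no rule given, readout overlaps actives, possibly toxicity-flagged; inactive = the rest, including those meeting only one limit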
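Test system: HUVEC | Signal: Immunofluorescence imaging | Read-out: Percent E-selectin-positive cells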
AF4-AF9 inh = MLL-AF4/AF9 protein interaction inhibition | inhibition, % at 10 µM | AID 651704 | actives 0.47% (n = 350,000) | AlphaScreen, biotin-AF4 peptide binding to FLAG-AF9 | P42568;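 active = every replicate reaching a set inhibition limit, whatever the replicate mean, cut at about 25% in these data; inconclusive = mean inhibition reaches that limit but some replicates miss it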;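 note: 0% = plate neutral control median and 100% = total signal loss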
ERAP1 HTS inh = ERAP1 (human) enzyme inhibition | inhibition, % at 10.7 µM | actives 0.15% (n = 340,000) | Q9NZ08 | recombinant ERAP1, Leu-AMC fluorescence, 60 min;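 active = mean replicate inhibition of at least 30%, or all replicates individually reaching that 30% level; inactive = mean below 30% and not every replicate reaching it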;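 note: 0% = neutral control wells and 100% = L-leucinethiol positive control wells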
SIRT5 inh = sirtuin-5 (human) deacylase inhibition. actives 1.1% (n = 330,000). AID 652115. Purified SirT5, succinyl-peptide AMC, trypsin-coupled fluorescence. Q9NXA8. inhibition, % at 15 µM; in the data active = inhibition above about 15%; inconclusive = no clear call, values can overlap the other calls
Target sequence (Q9NXA8 whole entry, looked up): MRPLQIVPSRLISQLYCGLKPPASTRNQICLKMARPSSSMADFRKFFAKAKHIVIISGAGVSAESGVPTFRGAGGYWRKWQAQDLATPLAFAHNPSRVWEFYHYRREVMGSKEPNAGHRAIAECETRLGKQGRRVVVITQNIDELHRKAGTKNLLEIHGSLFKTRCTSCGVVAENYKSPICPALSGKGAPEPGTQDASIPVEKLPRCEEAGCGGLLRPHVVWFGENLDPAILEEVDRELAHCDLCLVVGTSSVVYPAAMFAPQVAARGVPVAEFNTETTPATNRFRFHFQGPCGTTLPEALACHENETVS
* = called active by the depositor; ? = inconclusive; / = no result given. Rows were chosen to be rich in hits. Some 3.4% of all compounds tested hit in one or more screens of this group.

SMILES | S100A4 inh HTS | Ecoli rRNA inh | E-sel inducer | AF4-AF9 inh | ERAP1 HTS inh | SIRT5 inh
CCC(=O)Nc1ccc2c(c1)C(=O)N(C)[C@@H]1CC[C@@H](CC(=O)O)O[C@@H]1CO2 | 1 | 1 | 0 | -1 | -2 | -1
COc1ccc(CNC(=O)CNC(=O)[C@@H]2Cc3ccccc3CN2)cc1 | 4 | 24 | / | -1 | -2 | -1
Cn1cnc(S(=O)(=O)N[C@@H]2C=C[C@H](CC(=O)N3CCN(c4ccccc4)CC3)O[C@H]2CO)c1 | 4 | 3 | 0 | -3 | 0 | -1
Cc1ccc(NC(=O)c2cc(C)nc3ccccc23)cc1 | -1 | 16 | / | -10 | -5 | -3
COc1cccc(NC(=O)N[C@@H]2C=C[C@@H](CC(=O)N3CCN(C)CC3)O[C@@H]2CO)c1 | 86* | 1 | 1 | -5 | -3 | 1
CN(C)c1ccc(CNc2ccc3c(c2)ncn3C(C)(C)C)cc1 | 3 | 9 | / | 35* | 4 | 1
O=C(Nc1cccc2ccccc12)N1N=CCC1c1ccccc1 (centres undefined) | -1 | -28* | 15 | -1 | 2 | 2
C[C@@H]1CN([C@@H](C)CO)C(=O)c2cc(NC(=O)CCC(F)(F)F)ccc2O[C@@H]1CN(C)C(=O)Nc1ccc(F)cc1 | 96* | 1 | 0 | 0 | -4 | 0
CO[C@@H]1CN(C)C(=O)c2cc(NC(=O)CC(F)(F)F)ccc2OC[C@H](C)N(C(C)=O)C[C@H]1C | -24 | 3 | 1 | -2 | -1 | 2
CC(C)N(C(=O)[C@H]1C[C@H](CC(=O)NCc2cccc(C(F)(F)F)c2)C(=O)N2CCc3c([nH]c4cc(CCC(=O)N(C)C)ccc34)[C@]12C)C(C)C | 15 | / | / | 7 | 0 | 24*
C[C@@H]1CCCCO[C@@H](CN(C)S(C)(=O)=O)[C@@H](C)CN([C@H](C)CO)C(=O)c2cc(NC(=O)C3CCCCC3)ccc2O1 | 5 | 4 | 0 | -2 | -3 | -1
C[C@H](CO)N1C[C@H](C)[C@H](CN(C)Cc2ccccc2)Oc2ncc(-c3cccnc3)cc2C1=O | / | 0 | 0 | / | / | /
O=C(Cc1csc(NC(=O)Nc2cccc(Cl)c2)n1)NCc1cccnc1 | 1 | -2 | 0 | -3 | 1 | 1
COc1ccc2[nH]c(=O)c(C(c3nnnn3CC3CCCO3)N3CCCCC3)cc2c1 (centres undefined) | -6 | 13 | / | -1 | -1 | -9
CC1(C)CC(=O)C(N=Nc2cccnc2)=C(O)C1 | 15 | 5 | / | 2 | 9 | 2
O=C(Nc1nnc(-c2ccccn2)o1)c1cccc(Cl)c1 | -4 | -54* | 10 | -1 | -4 | -1
C[C@@H]1CN([C@H](C)CO)C(=O)CCCn2nncc2CO[C@@H]1CN(C)C(=O)c1ccc(N2CCN(C)CC2)cc1 | 11 | 5 | 0 | 1 | 2 | -5
CCOC(=O)C1CCCN(Cc2ccc(-c3ccccc3)cc2)C1 (centres undefined) | -1 | -25* | / | 1 | 3 | /
C[C@H]1CN([C@@H](C)CO)C(=O)CCCn2nncc2CO[C@@H]1CN(C)C(=O)Nc1ccccc1 | 3 | 1 | 0 | -1 | -1 | 28*
CCN1CCN(c2nc3c(C)cccn3c(=O)c2/C=C(\C#N)S(=O)(=O)c2ccc(Cl)cc2)CC1 | -11 | 19 | / | 30* | 2 | 3
CCOc1ccc(C(=O)CSCCC(=O)O)cc1 | 12 | 6 | 1 | -6 | 4 | 112*
CC(=O)Nc1ccc(S(=O)(=O)Nc2nc3ccccc3nc2Nc2cccc(O)c2)cc1 | -2 | -3 | 1 | -2 | -2 | 5
CCOC(=O)C1CCCN(C(=O)c2ccc3nc(-c4ccc(OC)c(OC)c4)c(-c4ccc(OC)c(OC)c4)nc3c2)C1 (centres undefined) | 11 | -1 | / | -4 | 34* | 11
O=C(Nc1ccc(C(=O)O)cc1)/C(=C\c1ccco1)NC(=O)c1ccc(Br)o1 | 2 | 17 | 0 | -2 | 5 | 6
CN(C)c1ccc(C=c2c3cc([N+](=O)[O-])ccc3n3c2cc(-c2ccccc2)[n+]3C)cc1 | 98* | -5 | 218* | 55* | 0 | -10
SMILES | S100A4 inh HTS | Ecoli rRNA inh | E-sel inducer | AF4-AF9 inh | ERAP1 HTS inh | SIRT5 inh
COc1ccc(C2=Nn3c(nnc3-c3ccccc3Cl)SC2)cc1OC1CCOC1 (centres undefined) | -1 | 1 | 0 | -1 | / | /
CCOC(=O)Nc1sc(C)c(C)c1C(=O)OCC | 3 | -20* | / | -2 | -2 | /
N#C[C@@H]1[C@H](c2ccccc2-c2ccccc2F)[C@@H](CO)N1C(=O)c1cccc(F)c1 | -13 | -9 | 0 | 3 | 3 | 18*
O=C(COC(=O)c1ccc(F)cc1F)NCCC1=CCCCC1 | 3 | -7 | 1 | -4 | 0 | -2
CCOc1ccc(NC(=O)CSc2ncc(-c3ccc(F)cc3)n2Cc2ccco2)cc1 | -2 | 11 | 3 | 39* | 1 | -2
CN1CCN(C(=O)C[C@@H]2C=C[C@H](NC(=O)Nc3ccccc3F)[C@H](CO)O2)CC1 | / | 2 | 0 | / | / | /
C[C@H](CO)N1C[C@H](C)[C@@H](CN(C)S(=O)(=O)c2cccs2)Oc2ccc(NC(=O)Nc3ccc(F)cc3)cc2C1=O | -7 | -5 | -6 | 1 | 1 | 12
O=C(Nc1cccc2cccnc12)c1ccccc1Br | -2 | -25* | / | / | -2 | -1
CCOC(=O)C1CCCN(C(=O)C(C)(C)Oc2ccc(Cl)cc2)C1 (centres undefined) | -5 | -30* | / | -1 | 2 | 0
CCc1ccc(NC(=O)COc2ccc(/C=C(/C#N)c3nc4ccccc4[nH]3)cc2OC)cc1 | -1 | 6 | 1 | -6 | -2 | 2
COCCNC(=O)c1cc2c(-c3ccc(Cl)cc3)nn(C)c2s1 | 7 | -27* | / | -6 | / | /
O=C(O)c1ccc(-n2cccc2/C=C2/NC(=O)N(c3ccccc3)C2=O)cc1 | -10 | -5 | / | -2 | 28 | 25*
Cc1ccccc1C(=O)OC(C)CN1CCN(C)CC1 (centres undefined) | 0 | 10 | / | -1 | -1 | -4
O=C(O)c1ccc(-c2nc(-c3ccccc3)cs2)cc1 | -1 | -20* | / | 0 | 3 | 0

Assay outcomes deposited in PubChem BioAssay by Broad Institute.
